Experiments:
amyloid-beta (Aβ42) = amyloid-beta (Aβ42) (Homo sapiens, UniProt P05067); experiment: Binding to synthetic Aβ42 peptide and molecular modeling; details: compared to monomeric counterparts
B16F10 cells = experiment: Cell binding; assay type: cell-based; details: plateau after 30 minutes
melanoma tumor (B16F10) = experiment: In-vivo biodistribution; design: species or system C57BL6 mice; details: mouse
HCC827 = experiment: Methylene blue IC50 assay; assay type: cell-based; details: Homo sapiens
NCI-H1975 = experiment: Methylene blue IC50 assay; assay type: cell-based; details: Homo sapiens
NCI-H3255 = experiment: Methylene blue IC50 assay; assay type: cell-based; details: Homo sapiens
QG56 (wild-type EGFR) = experiment: Methylene blue IC50 assay; assay type: cell-based; details: Homo sapiens, QG-56
[1] = test system: metastatic pheochromocytoma and paraganglioma; experiment: I-131 MIBG therapy of metastatic pheochromocytoma and paraganglioma; assay type: in vivo, patients
medullary thyroid cancer = experiment: 131I-mIBG therapy of medullary thyroid cancer; assay type: in vivo, patients
Summary of the method: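 131I-mIBG given as dose-adjusted intravenous infusions in 100 ml 0.9% sodium chloride by syringe pump over 3 hours, at 30.5 to 120 mCi per dose. Twenty-three therapy doses in total, 1–4 per patient.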

CXCR4 receptors [2] = biological target: T1, CXCR4 receptors (Homo sapiens, UniProt P61073); assay type: in vivo, patients
RGD binding integrins = assay type: in vivo, patients
CXCR4 receptors [3] = biological target: T1, CXCR4 receptors; design: species or system patients; details: in vivo
[4] = test system: papillary thyroid carcinoma; experiment: Empirical radioiodine therapy in papillary thyroid carcinoma; assay type: in vivo, patients; details: of 100
Summary of the method: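 100 papillary thyroid carcinoma patients received 1–3 empirical radioiodine ablations and were followed from 6 months to 12 years. Histologies were classical, follicular, oncocytic, tall cell and microcarcinoma. Disease status was judged from serum thyroglobulin trend during follow-up.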

thyroid remnant = experiment: 131I remnant ablation in differentiated thyroid cancer; assay type: in vivo, patients
[5] = test system: peripheral blood lymphocytes; experiment: Cytokinesis block micronuclei assay after therapeutic 131I; assay type: in vivo, patients
Summary of the method: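 Blood was drawn from 18 thyroid cancer patients before and 72 hrs after a single oral therapeutic 131I dose (5.7 ± 2.1 GBq). Nine healthy volunteers served as controls. Samples were run by standard cytokinesis-block micronucleus protocol, scoring MN, NBUDs and NBR per 1000 binucleate PBLs.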

carcinoma prostate = experiment: Detection of metastatic disease in carcinoma prostate, PET-CT; assay type: in vivo, patients; details: for detection rate, lymph nodes: 50 patients, head-to-head; for detection rate, skeletal metastases / detection rate, soft tissue metastases: in vivo
[6] = In-vitro stability of 99mTc-glibenclamide; assay type: physicochemical; details: solution in PEG 400, ethanol, DMSO stored at 2-8 C, without lyophilization
[7] = test system: metastatic prostate cancer; experiment: 99mTc-PSMA SPECT/CT vs 68Ga-PSMA PET/CT lesion detection; assay type: in vivo, patients
Summary of the method: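 61 male patients with metastatic prostate cancer (mean age 67 ± 7.82 years) received i.v. 99mTc-PSMA, mean 12.82 ± 1.15 mCi. Anterior and posterior whole-body images were taken at 2.0 and 4.0 h on a dual-head gamma camera (matrix 256×1024, 12 cm/min). Lesion counts were compared against 68Ga-PSMA.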

[8] = Biodistribution and dosimetry of 177Lu-DOTA-rituximab; assay type: in vivo, patients
Summary of the method: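 22 patients received a diagnostic administration, mean 288.6 MBq. Blood clearance, organ residence times and effective half-life were derived. Whole-body and organ (liver, spleen, kidneys, bone marrow) absorbed doses were expressed per MBq using OLINDA/EXM v2.1.1.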

BIRADS-V breast lesions = experiment: 99mTc-MDM scintimammography; assay type: in vivo, patients
Summary of the method: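 For labelling, 15–20 mCi sodium pertechnetate was added to the kit vial and made up to 1.5 ml with 0.9% NaCl. It was incubated 15–20 min, then 0.22 µm filtered. 15–20 mCi was injected i.v. under the gamma camera. Spot views (anterior/posterior and lateral prone) were taken at 10, 60 and 180 min, and uptake mean and SD calculated at each time.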

Glioblastoma multiforme = experiment: [64Cu]CuCl2 PET in glioblastoma multiforme; assay type: in vivo, patients
U87 = details: temozolomide sensitive line; stated in methods, ref not given; cited from earlier work
LN18 = details: temozolomide resistant line; stated in methods, ref not given; cited from earlier work
[9] = test system: estrogen receptor-positive (ER+) tumors; experiment: Tumor localization of 99mTc-; assay type: in vivo
[10] = Stability of 68Ga-FAPI till 4 hrs by ITLC; assay type: physicochemical
[11] = RCP of 68Ga-FAPI over time by TLC and HPLC; assay type: physicochemical
Summary of the method: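 Radiolabelled yield and RCP of the product were assessed by gradient HPLC and by TLC, using 0.1M sodium citrate and 50% acetonitrile as solvents. Physical appearance, pH and colour were also checked.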

[12] = test system: mCRPC with liver metastases; experiment: [177Lu]Lu-PSMA-617 in mCRPC with liver metastases; assay type: in vivo, patients
kidney = experiment: Effect of probenecid on renal uptake of 68Ga-DOTATATE and 68Ga-PSMA11; assay type: in vivo, Wistar rats; details: control versus experimental groups
HeLa cells (PDL-1) = experiment: Cell binding; assay type: cell-based, human; details: plateau after 30 minutes
HeLa xenograft = experiment: In-vivo biodistribution; design: species or system SCID mice; details: mouse

T1 sequence (P61073 whole entry): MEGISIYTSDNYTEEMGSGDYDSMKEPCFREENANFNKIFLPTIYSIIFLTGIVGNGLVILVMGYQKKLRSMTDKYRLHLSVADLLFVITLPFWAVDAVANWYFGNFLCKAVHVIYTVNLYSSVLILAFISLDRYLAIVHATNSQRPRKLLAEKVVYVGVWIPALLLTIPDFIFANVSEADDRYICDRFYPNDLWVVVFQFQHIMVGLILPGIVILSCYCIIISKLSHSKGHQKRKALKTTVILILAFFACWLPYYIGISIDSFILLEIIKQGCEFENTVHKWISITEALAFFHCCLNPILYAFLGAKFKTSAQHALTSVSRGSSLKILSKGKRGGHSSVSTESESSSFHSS
amyloid-beta (Aβ42), sequence (P05067 672-713): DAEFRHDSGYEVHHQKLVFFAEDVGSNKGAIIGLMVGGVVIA

Compound: CN(CCOc1ccc(C(=O)/C=C/c2ccc(N(C)C)cc2)cc1)CCOc1ccc(C(=O)/C=C/c2ccc(N(C)C)cc2)cc1 [¹¹C-(Chal)2DEA-Me, (2E,2′E)-1,1′-((((methylazanediyl)bis(ethane-2,1-diyl))bis(oxy))bis(4,1-phenylene))bis(3-(4-(dimethylamino)phenyl)prop-2-en-1-one)]
- binding affinity (amyloid-beta (Aβ42)): superior binding affinity compared to monomeric counterparts

Compound: [^90Y]Y-CHX-A”-DTPA-Bevacizumab
- binding in cells (B16F10 cells): Approximately 32 ± 3%
- accumulation in tumor (melanoma tumor (B16F10)): 8.2 ± 2.7 % ID/g

Compound: C=CC(=O)Nc1cc(Nc2nccc(-c3cn(C)c4ccccc34)n2)c(OC)cc1N(C)CCN(C)C [Osimietinib, Osimertinib]
- IC50 (HCC827): 2 nM
- IC50 (NCI-H3255): 4 nM
- IC50 (QG56 (wild-type EGFR)): 1800 nM

Compound: N=C(N)NCc1cccc([131I])c1 [I-131 MIBG, Metaiodobenzylguanidine]
- immediate side effect post therapy ([1]; 20 patients): only one patient experienced severe vomiting
- patients with symptomatic relief ([1]; in vivo): 70%
- progressive disease ([1]; in vivo): 9/20
- partial response ([1]; ~100mCi i.v. per therapy): 11/20
- calcitonin levels remained stable (medullary thyroid cancer; 30.5 to 120 mCi per dose, 1-4 doses): 8/13
- calcitonin levels progressed (medullary thyroid cancer; in vivo): 5/13
- regression on repeat mIBG scans (medullary thyroid cancer; in vivo): 3/12
- side effects (medullary thyroid cancer; in vivo): no reported side effects

Compound: ^18F-FDG
- increase in mean SUVmax, PD (CXCR4 receptors [2]; n = 3): 9.8%
- percent decrease in mean SUVmax, VGPR (CXCR4 receptors [2]; n = 6): 68.8%
- percent decrease in mean SUVmax, CR (CXCR4 receptors [2]; n = 9): 78.6%
- percent decrease in mean SUVmax, PR (CXCR4 receptors [2]; n = 12): 43.3%
- overall sensitivity (RGD binding integrins; in vivo): 92.86%
- overall specificity (RGD binding integrins; in vivo): 100%
- skeletal metastatic lesions seen (RGD binding integrins; of 23): 78.26%
- patients positive for the disease (RGD binding integrins; of 30): 86.66%
- soft tissue lesions seen (RGD binding integrins; of 47): 100%
- lung lesions seen (RGD binding integrins; of 130): 90%
- lesions with uptake (RGD binding integrins; of 200 lesions): 91%
- lesions with increased tracer uptake (CXCR4 receptors [3]): 55 lesions

Compound: [131IH] [radioiodine]
- progression post empirical therapy [4]: Fifty-two
- regression of disease (decreasing serum thyroglobulin) [4]: 38 patients
- successful remnant ablation (thyroid remnant; baseline S Tg <12.3): 84.1%
- successful remnant ablation (thyroid remnant; baseline S Tg more than 12.3): 21.2%
- patients with successful ablation in a single dose (thyroid remnant; of 383, 70.3 ± 33.6 mCi): 251 patients
- NBUDS /1000 BN PBLs post exposure ([5]; 72 hrs after 5.7 ± 2.1 GBq, Pre 7.4 ± 5.3, n = 18): 11.9 ± 7.2
- NBR /1000 BN PBLs post exposure ([5]; 72 hrs after exposure, Pre 5.7 ± 4.4): 14.4 ± 8.1

Compound: O=C([O-])CN(CCN(CC(=O)[O-])Cc1cc(CCC(=O)NCCCCCC(=O)NCCCC[C@H](NC(=O)N[C@@H](CCC(=O)O)C(=O)O)C(=O)O)ccc1[O-])Cc1cc(CCC(=O)O)ccc1[O-].[68Ga+3].[OH3+] [^68Ga-PSMA-11]
- detection rate, lymph nodes (carcinoma prostate): 99%
- detection rate, skeletal metastases (carcinoma prostate): 99%
- detection rate, soft tissue metastases (carcinoma prostate): 85.4%

Compound: COc1ccc(Cl)cc1C(=O)NCCc1ccc(S(=O)(=O)NC(=O)NC2CCCCC2)cc1 [GBD, Glibenclamide]
- period for which solubilized drug solution was labeled efficiently [6]: 2 months

Compound: O=C([O-])CN(CCN(CC(=O)[O-])Cc1cc(CCC(=O)NCCCCCC(=O)NCCCC[C@H](NC(=O)N[C@@H](CCC(=O)O)C(=O)O)C(=O)O)ccc1[O-])Cc1cc(CCC(=O)O)ccc1[O-].[68Ga+3].[OH3+] [^68Ga-PSMA]
- pelvic lesions detected ([7]; 61 patients): 341 lesions
- extra pelvic distant metastatic lesions detected ([7]; in vivo): 237 lesions
- total lesions detected ([7]; in vivo): 578 lesions

Compound: ^177Lu-DOTA-rituximab
- effective half-life ([8]; 22 patients): 104.5 ± 22 h
- mean WB radiation absorbed dose ([8]; OLINDA/EXM): 0.208 ± 0.03 mGy/MBq
- mean WB effective dose ([8]; in vivo): 0.196 ± 0.05 mGy/MBq
- mean radiation absorbed dose, bone marrow ([8]; in vivo): 0.136 ± 0.02
- mean radiation absorbed dose, kidneys ([8]; in vivo): 1.01 ± 0.42 mGy/MBq
- mean radiation absorbed dose, liver ([8]; in vivo): 0.613 ± 0.21 mGy/MBq
- mean radiation absorbed dose, spleen ([8]; in vivo): 1.68 ± 2 mGy/MBq

Compound: DTPA-bis-methionine [^99mTc-MDM]
- mean Tu:Bkg ratio (BIRADS-V breast lesions; Prone Lateral, 10min): 1.89 ± 0.578
- mean Tu:Bkg ratio (BIRADS-V breast lesions; Prone Lateral, 1hr): 1.95 ± 0.717
- mean Tu:Bkg ratio (BIRADS-V breast lesions; Prone Lateral, 3hrs): 2.059 ± 0.728
- mean Tu:Bkg ratio (BIRADS-V breast lesions; anterior view, 10min): 2.606 ± 0.601
- mean Tu:Bkg ratio (BIRADS-V breast lesions; anterior view, 3hrs): 3.04 ± 1.114

Compound: [^177Lu]Lu-DOTA-Bevacizumab
- binding in cells (B16F10 cells): Approximately 32 ± 3%
- accumulation in tumor (melanoma tumor (B16F10)): 8.2 ± 2.7 % ID/g

Compound: [64Cu+2].[Cl-].[Cl-] [^64CuCl2, 64-copper chloride]
- detection rate, lymph nodes (carcinoma prostate): 79%
- detection rate, skeletal metastases (carcinoma prostate): 77.3%
- detection rate, soft tissue metastases (carcinoma prostate): 80.6%
- SUVmax (Glioblastoma multiforme; first imaging, 2 patients): 1.12
- tolerability (Glioblastoma multiforme; in vivo): well-tolerated

Compound: Cn1nnc2c(C(N)=O)ncn2c1=O [temozolomide]
- IC50 (U87): 10000 to 100000 nM
- IC50 (LN18): 400000 to 500000 nM

Compound: CC12CCC3c4ccc(O)cc4CCC3C1CCC2(O)c1cn(CCNC(=O)CN(CCN(CCN(CC(=O)O)CC(=O)NCCn2cc(C3(O)CCC4C5CCc6cc(O)ccc6C5CCC43C)nn2)CC(=O)O)CC(=O)O)nn1 (stereo not drawn) [^99mTc[(EST)2DT], 5,8-bis(carboxymethyl)-13-(4-(3,17-dihydroxy-13-methyl-7,8,9,11,12,13,14,15,16,17-decahydro-6H-cyclopenta[α]phenanthren-17-yl)-1H-1,2,3-triazol-1-yl)-2-(2-(2-(4-(3,17-dihydroxy-13-methyl-7,8,9,11,12,13,14,15,16,17-decahydro-6H-cyclopenta[α]phenanthren-17-yl)-1H-1,2,3-triazol-1-yl)ethylamino)-2-oxoethyl)-10-oxo-2,5,8,11-tetraazatridecane-1-carboxylic acid, metal not drawn]
- T/M ratio ([9]; at 2.0 hours): 1.11 ± 0.34
- increase in tumor localization ([9]; in vivo): fivefold

Compound: N#C[C@@H]1CC(F)(F)CN1C(=O)CNC(=O)c1ccnc2ccc(OCCCN3CCN(C(=O)CN4CCN(CC(=O)[O-])CCN(CC(=O)[O-])CCN(CC(=O)[O-])CC4)CC3)cc12.[68Ga+3] [68Ga-DOTA-FAPI04]
- stability (RCP) at 4 hrs [10]: 96.31%
- RCP by TLC ([11]; 0.1M Na citrate, 30 min): 98.84±0.7%
- RCP by TLC ([11]; 0.1M Na citrate, 1 h): 98.27±0.81%
- RCP by TLC ([11]; 0.1M Na citrate, 2 h): 97.18±1.5%
- RCP by TLC ([11]; 50% acetonitrile, 30 min): 98.24±0.86%
- RCP by TLC ([11]; 50% acetonitrile, 1 h): 97.84±0.98%
- RCP by TLC ([11]; 50% acetonitrile, 2 h): 96.89±1.1%
- RCP by HPLC ([11]; 30 min): 100%
- RCP by HPLC ([11]; 1 h): 100%
- RCP by HPLC ([11]; 2 h): 100%

Compound: [^177Lu]Lu-PSMA-617
- Grade 3 anemia ([12]; 2/18 patients): 11.1%
- ORR ([12]; 4/14 patients): 28.6%
- best PSA-RR (PSA decline of ≥50%) ([12]; 4/16 patients, median cumulative 11.1 GBq over 1-7 cycles): 25%
- median OS ([12]; 95% CI: 11.5-14.5): 13.0 months

Compound: CCCN(CCC)S(=O)(=O)c1ccc(C(=O)O)cc1 [probenecid, Probenecid]
- change in kidney excretion pattern (kidney): no significant change

Compound: [^90Y]Y-CHX-A”-DTPA-Atezolizumab
- binding with cells (HeLa cells (PDL-1)): ~ 18 ± 3.5%
- retention in the tumor (HeLa xenograft): 5.2 ± 2.5 % ID/gm
